# From publication PMC11318567 (Computational and Structural Biotechnology Journal, 2024)
# Key:
# human topo IIβ = human topo IIβ (Homo sapiens, UniProt Q02880); assay: Human topo IIβ-mediated decatenation assay; format: biochemical
# human topo IIα [1] = biological target: T1, human topo IIα (Homo sapiens, UniProt P11388); assay: Human topoisomerase IIα-mediated cleavage assay; format: biochemical; settings: 7.8-125 μM
# human topo IIα [2] = biological target: T1, human topo IIα; assay: Human topo IIα competitive cleavage assay; format: biochemical; settings: in the presence of 50 μM etoposide
# wheatgerm topo I = assay: Wheatgerm topo I unwinding assay; format: biochemical, wheat germ; settings: 7.8, 15.6, 31.25, 125 μM
# Summary of the method: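 Wheat germ topo I plasmid unwinding run in duplicate at 7.8, 15.6, 31.25 and 125 µM test compound, with the intercalator m-AMSA as positive control.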
# human topo II = human topo II (Homo sapiens, UniProt P11388); assay: Competitive ATPase assay; format: biochemical; settings: IC50 versus ATP concentration
# Sequence of human topo II (P11388 whole entry): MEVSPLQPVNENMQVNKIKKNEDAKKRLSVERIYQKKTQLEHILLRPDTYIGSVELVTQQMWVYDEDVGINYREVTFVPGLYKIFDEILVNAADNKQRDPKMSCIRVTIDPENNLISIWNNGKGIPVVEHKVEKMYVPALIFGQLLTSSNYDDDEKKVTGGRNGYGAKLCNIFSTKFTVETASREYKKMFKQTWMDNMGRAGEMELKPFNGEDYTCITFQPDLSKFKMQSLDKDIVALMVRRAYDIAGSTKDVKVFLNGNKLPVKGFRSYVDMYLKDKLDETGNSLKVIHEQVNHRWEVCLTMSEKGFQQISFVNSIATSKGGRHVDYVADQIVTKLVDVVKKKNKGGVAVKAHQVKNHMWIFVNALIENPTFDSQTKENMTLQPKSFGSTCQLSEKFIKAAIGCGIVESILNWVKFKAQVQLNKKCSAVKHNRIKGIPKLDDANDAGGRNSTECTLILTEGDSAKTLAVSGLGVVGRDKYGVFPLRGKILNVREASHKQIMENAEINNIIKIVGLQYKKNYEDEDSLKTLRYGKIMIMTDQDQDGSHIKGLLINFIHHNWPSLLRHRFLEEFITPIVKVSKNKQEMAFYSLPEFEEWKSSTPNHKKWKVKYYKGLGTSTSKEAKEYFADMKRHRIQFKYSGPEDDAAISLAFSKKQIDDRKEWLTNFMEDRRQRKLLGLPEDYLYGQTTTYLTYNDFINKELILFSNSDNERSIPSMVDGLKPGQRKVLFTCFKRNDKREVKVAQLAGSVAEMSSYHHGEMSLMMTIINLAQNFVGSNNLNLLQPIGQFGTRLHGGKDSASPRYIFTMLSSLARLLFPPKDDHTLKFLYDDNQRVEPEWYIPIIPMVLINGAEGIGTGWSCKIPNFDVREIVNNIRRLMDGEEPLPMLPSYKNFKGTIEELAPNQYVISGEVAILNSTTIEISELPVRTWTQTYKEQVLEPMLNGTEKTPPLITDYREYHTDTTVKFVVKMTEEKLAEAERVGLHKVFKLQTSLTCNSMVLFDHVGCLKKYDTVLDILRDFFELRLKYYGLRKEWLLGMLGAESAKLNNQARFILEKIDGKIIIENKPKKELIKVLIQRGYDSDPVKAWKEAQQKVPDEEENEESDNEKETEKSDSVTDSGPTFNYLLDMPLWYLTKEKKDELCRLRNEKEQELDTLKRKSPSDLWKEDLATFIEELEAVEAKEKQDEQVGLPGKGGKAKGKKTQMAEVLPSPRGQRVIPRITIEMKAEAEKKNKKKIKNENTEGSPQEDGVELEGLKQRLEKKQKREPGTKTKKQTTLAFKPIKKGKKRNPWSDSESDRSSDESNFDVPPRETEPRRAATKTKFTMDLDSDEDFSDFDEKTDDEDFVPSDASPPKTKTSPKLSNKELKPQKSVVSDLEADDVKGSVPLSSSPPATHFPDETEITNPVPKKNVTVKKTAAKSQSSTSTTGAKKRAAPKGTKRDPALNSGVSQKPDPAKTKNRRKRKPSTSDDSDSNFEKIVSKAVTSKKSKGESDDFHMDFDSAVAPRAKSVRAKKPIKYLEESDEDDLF
# Summary of the method: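 NADH-coupled ATPase (pyruvate kinase/lactate dehydrogenase, phosphoenolpyruvate) with human topo II at 14 nM final and linear pBR322. Buffer was 20 mM Tris-HCl, 5 mM Mg acetate, 125 mM K acetate, 2 mM DTT, pH 7.9. Compound in DMSO went in before enzyme, then a 10–15 min OD340 pre-run. ATP was added at varying concentrations and OD340 followed for up to 30 min at 37 °C, in duplicate. Hydrolysis rates vs ATP gave IC50 at each ATP level.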
# [3] = biological target: ATPase domain of topo IIα (Homo sapiens, UniProt P11388); assay: 1H STD NMR experiments; format: binding; settings: protein:ligand ratio 1:100
# Summary of the method: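 Runs were at 600 MHz, 25 °C, with a 100 ms T₁ρ filter. On-resonance saturation was at −0.727 ppm and off-resonance at 30 ppm. Saturation was 0.5 or 1 s depending on compound, with relaxation delay 4 or 1.5 s. Epitope maps come from STD amplification factors.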
# [4] = Solubility as observed during preparation for assays; format: physicochemical
# [5] = system: NCI-60 human cancer cell lines; assay: NCI-60 screening, whole panel; format: cell-based; settings: 10 µM
# B-Raf = B-Raf (Homo sapiens, UniProt P15056); assay: KinaseProfiler kinase activity assay; format: biochemical
# Summary of the method: (§1)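 Radiometric kinase assay of test compound at 10 µM, added first from a 50× DMSO stock with no pre-incubation. Kinase was diluted in 45 mM TRIS, 0.4 mM EGTA, 18 mM DTT, 0.02 % Triton X-100, 1 mM sodium orthovanadate, 1 mM β-glycerophosphate, 2 % glycerol. Solvent wells (2 % DMSO) gave 100 % activity. Staurosporine blank wells defined 0 % activity.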
# CDK1/cyclinB = CDK1/cyclinB (Homo sapiens, UniProt P06493); assay: KinaseProfiler kinase activity assay; format: biochemical
# Summary of the method: (§2)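 Radiometric kinase activity assay. Test compound was made as a 50× stock in 100 % DMSO and added first to 10 µM, with no pre-incubation before reaction start. Kinase was prepared in 20 mM MOPS, 1 mM EDTA, 0.01 % Brij-35, 5 % glycerol, 0.1 % β-mercaptoethanol, 1 mg/mL BSA. Full-activity wells had 2 % DMSO without compound. Blank wells with staurosporine set 0 % activity.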
# cKit = cKit (Homo sapiens, UniProt P10721); assay: KinaseProfiler kinase activity assay; format: biochemical
# Summary of the method: as §2
# c-RAF = c-RAF (Homo sapiens, UniProt P04049); assay: KinaseProfiler kinase activity assay; format: biochemical
# Sequence of c-RAF (P04049 whole entry): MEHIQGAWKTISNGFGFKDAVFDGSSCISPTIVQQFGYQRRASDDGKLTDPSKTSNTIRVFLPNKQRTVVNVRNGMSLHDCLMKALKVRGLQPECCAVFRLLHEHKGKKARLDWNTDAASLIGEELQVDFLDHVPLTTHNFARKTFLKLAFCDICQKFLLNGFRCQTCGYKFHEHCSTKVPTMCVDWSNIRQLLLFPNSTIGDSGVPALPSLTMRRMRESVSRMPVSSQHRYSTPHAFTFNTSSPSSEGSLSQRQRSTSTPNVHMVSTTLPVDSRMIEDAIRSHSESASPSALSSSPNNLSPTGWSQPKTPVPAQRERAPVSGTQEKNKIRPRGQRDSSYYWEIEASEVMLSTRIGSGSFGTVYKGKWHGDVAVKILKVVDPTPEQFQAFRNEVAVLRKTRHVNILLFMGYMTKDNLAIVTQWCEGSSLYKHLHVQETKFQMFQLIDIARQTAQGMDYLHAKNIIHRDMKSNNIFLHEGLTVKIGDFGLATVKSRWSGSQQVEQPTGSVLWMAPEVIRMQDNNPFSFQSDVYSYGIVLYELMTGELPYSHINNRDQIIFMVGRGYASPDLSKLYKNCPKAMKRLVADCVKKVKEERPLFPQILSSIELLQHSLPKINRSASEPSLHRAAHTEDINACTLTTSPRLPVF
# Summary of the method: as §1
# EGFR = EGFR (Homo sapiens, UniProt P00533); assay: KinaseProfiler kinase activity assay; format: biochemical
# Sequence of EGFR (P00533 25-1210): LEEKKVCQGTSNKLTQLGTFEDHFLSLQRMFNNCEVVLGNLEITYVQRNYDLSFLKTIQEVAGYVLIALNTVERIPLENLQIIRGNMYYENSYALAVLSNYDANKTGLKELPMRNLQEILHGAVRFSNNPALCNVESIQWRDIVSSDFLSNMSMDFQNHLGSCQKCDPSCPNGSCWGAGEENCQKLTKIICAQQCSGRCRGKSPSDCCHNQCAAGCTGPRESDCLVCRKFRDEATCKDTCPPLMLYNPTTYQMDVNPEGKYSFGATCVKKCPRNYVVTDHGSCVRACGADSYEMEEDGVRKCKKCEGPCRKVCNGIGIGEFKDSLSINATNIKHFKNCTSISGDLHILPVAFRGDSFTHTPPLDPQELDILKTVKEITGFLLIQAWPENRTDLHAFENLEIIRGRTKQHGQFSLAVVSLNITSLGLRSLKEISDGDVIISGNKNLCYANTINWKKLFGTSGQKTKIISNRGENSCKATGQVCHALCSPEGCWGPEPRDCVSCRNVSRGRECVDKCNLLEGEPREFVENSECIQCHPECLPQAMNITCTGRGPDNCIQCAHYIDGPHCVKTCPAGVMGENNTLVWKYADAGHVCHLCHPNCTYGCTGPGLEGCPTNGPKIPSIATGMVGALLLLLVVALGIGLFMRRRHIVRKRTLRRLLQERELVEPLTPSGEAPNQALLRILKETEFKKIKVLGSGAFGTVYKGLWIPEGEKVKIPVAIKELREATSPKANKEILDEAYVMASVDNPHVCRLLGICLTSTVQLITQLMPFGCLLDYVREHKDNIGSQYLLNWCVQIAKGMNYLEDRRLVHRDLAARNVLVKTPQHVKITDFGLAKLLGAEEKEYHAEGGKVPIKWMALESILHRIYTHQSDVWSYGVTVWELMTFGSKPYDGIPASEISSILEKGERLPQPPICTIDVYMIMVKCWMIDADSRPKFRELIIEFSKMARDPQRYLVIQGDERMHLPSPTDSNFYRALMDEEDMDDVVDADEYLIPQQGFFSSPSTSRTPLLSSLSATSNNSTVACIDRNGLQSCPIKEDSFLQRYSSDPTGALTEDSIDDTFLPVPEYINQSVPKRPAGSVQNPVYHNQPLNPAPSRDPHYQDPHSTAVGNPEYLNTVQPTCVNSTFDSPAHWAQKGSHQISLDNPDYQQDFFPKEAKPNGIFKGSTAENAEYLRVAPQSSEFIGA
# Summary of the method: as §2
# FGFR1 = FGFR1 (Homo sapiens, UniProt P11362); assay: KinaseProfiler kinase activity assay; format: biochemical
# Summary of the method: as §2
# FGFR3 = FGFR3 (Homo sapiens, UniProt P22607); assay: KinaseProfiler kinase activity assay; format: biochemical
# Summary of the method: as §2
# Flt1 = Flt1 (Homo sapiens, UniProt P17948); assay: KinaseProfiler kinase activity assay; format: biochemical
# Sequence of Flt1 (P17948 27-1338): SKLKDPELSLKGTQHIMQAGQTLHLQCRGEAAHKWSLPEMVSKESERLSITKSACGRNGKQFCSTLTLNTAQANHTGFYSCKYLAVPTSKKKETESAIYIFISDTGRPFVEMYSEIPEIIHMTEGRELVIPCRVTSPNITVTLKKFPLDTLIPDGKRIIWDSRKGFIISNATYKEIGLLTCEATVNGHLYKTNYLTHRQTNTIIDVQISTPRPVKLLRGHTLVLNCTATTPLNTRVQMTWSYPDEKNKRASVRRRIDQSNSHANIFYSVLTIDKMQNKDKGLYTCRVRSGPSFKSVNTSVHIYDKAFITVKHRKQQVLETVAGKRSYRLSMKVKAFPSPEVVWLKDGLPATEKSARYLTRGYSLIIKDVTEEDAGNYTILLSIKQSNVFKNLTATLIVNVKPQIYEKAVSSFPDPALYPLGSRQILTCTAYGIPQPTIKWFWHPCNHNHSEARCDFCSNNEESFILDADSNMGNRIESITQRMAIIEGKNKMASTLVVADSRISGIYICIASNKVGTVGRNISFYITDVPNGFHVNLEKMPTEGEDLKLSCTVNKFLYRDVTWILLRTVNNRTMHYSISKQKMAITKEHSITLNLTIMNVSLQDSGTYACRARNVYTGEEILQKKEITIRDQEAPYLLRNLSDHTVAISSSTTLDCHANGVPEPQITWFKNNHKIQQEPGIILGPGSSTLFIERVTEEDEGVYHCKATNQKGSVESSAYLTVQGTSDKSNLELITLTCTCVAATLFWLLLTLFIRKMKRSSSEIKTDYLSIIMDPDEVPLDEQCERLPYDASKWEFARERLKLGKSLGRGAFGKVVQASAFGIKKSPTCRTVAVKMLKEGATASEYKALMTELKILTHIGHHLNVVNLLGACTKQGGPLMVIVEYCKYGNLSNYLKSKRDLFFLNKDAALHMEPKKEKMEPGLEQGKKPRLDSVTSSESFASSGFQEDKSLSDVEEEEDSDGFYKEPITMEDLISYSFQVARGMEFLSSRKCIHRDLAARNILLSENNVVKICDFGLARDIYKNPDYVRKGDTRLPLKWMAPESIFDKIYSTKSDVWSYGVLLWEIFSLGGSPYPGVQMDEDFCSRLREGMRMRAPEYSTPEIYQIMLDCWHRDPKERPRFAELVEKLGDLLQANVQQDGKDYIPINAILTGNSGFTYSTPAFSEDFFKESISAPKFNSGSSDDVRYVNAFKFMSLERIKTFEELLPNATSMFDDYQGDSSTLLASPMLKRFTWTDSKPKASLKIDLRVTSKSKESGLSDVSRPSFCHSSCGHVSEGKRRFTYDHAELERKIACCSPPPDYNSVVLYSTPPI
# Flt3 = Flt3 (Homo sapiens, UniProt P36888); assay: KinaseProfiler kinase activity assay; format: biochemical
# Fms = Fms (Homo sapiens, UniProt P07333); assay: KinaseProfiler kinase activity assay; format: biochemical
# IGF-1R = IGF-1R (Homo sapiens, UniProt P08069); assay: KinaseProfiler kinase activity assay; format: biochemical
# JAK2 = JAK2 (Homo sapiens, UniProt O60674); assay: KinaseProfiler kinase activity assay; format: biochemical
# MEKK3 = MEKK3 (Homo sapiens, UniProt Q99759); assay: KinaseProfiler kinase activity assay; format: biochemical
# Summary of the method: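 Kinase was prepared in 50 mM HEPES, 1 mM EDTA, 10 mM DTT, 0.01 % Brij-35. Activity was measured radiometrically with 10 µM test compound added first from a 50× DMSO stock, without pre-incubation. Activity is expressed relative to 2 % DMSO control wells (100 %) and staurosporine blank wells (0 %).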
# PDGFRα = PDGFRα (Homo sapiens, UniProt P16234); assay: KinaseProfiler kinase activity assay; format: biochemical
# Summary of the method: as §2
# PKA = PKA (Homo sapiens, UniProt P17612); assay: KinaseProfiler kinase activity assay; format: biochemical
# Summary of the method: as §2
# PKBα = PKBα (Homo sapiens, UniProt P31749); assay: KinaseProfiler kinase activity assay; format: biochemical
# Summary of the method: as §2
# Ret = Ret (Homo sapiens, UniProt P07949); assay: KinaseProfiler kinase activity assay; format: biochemical
# Summary of the method: as §2
# Src(1-530) = Src(1-530) (Homo sapiens, UniProt P12931); assay: KinaseProfiler kinase activity assay; format: biochemical
# Summary of the method: as §2
# ATM = ATM (Homo sapiens, UniProt Q13315); assay: KinaseProfiler kinase activity assay; format: biochemical
# Summary of the method: (§3)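 Radiometric activity assay with 10 µM test compound, added first from a 50× stock in 100 % DMSO, with no compound–kinase pre-incubation. Full activity came from 2 % DMSO wells without compound. The 0 % baseline came from a reference inhibitor: KU55933 for ATM, PI-103 for DNA-PK.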
# DNA-PK = DNA-PK (Homo sapiens, UniProt P78527); assay: KinaseProfiler kinase activity assay; format: biochemical
# Summary of the method: as §3
# [6] = system: panel of 20 human protein kinases; assay: KinaseProfiler, whole panel; format: biochemical; settings: 10 µM
# T1 sequence (P11388 whole entry): as the sequence (P11388 whole entry) above
smiles,measurement,setting,value
"O=c1nc(SCc2cc(F)cc(C(F)(F)F)c2)nc(SCc2ccc3sccc3c2)[nH]1 [Compound 24, 6-((Benzo[b]thiophen-5-ylmethyl)thio)−4-((3-fluoro-5-(trifluoromethyl)benzyl)thio)−1,3,5-triazin-2(1H)-one]",IC50,human topo IIβ,9.9 ± 0.4 µM
same,linear plasmid in the cleavage assay (in words),human topo IIα [1],a low level of linear plasmid was detected at 15.6 μM and above
same,linear product in the competitive cleavage assay (in words),human topo IIα [2],appeared to reduce the linear product of the etoposide-topoIIα cleavage complex at lower concentrations
same,unwinding / intercalation (in words),wheatgerm topo I,inhibitors rather than intercalators
same,mode of inhibition with respect to ATP (in words),human topo II,no noticeable decrease in IC50 values
same,interaction with the ATPase domain of topo IIα by STD NMR (in words),[3],confirmed the interaction
same,solubility (in words),[4],more soluble compared to the benzyl-substituted analogues
same,cytotoxic activity in NCI-60 (in words),[5],marginal cytotoxicity in several leukemia cell lines
same,activity at 10 µM,B-Raf,93%
same,activity at 10 µM,CDK1/cyclinB,124%
same,activity at 10 µM,cKit,99%
same,activity at 10 µM,c-RAF,110%
same,activity at 10 µM,EGFR,100%
same,activity at 10 µM,FGFR1,90%
same,activity at 10 µM,FGFR3,92%
same,activity at 10 µM,Flt1,93%
same,activity at 10 µM,Flt3,93%
same,activity at 10 µM,Fms,77%
same,activity at 10 µM,IGF-1R,92%
same,activity at 10 µM,JAK2,107%
same,activity at 10 µM,MEKK3,87%
same,activity at 10 µM,PDGFRα,106%
same,activity at 10 µM,PKA,86%
same,activity at 10 µM,PKBα,105%
same,activity at 10 µM,Ret,91%
same,activity at 10 µM,Src(1-530),127%
same,activity at 10 µM,ATM,86%
same,activity at 10 µM,DNA-PK,83%
same,inhibition of the panel of 20 human protein kinases (in words),[6],no significant inhibitory effect was observed
